# Data published in ChEMBL document CHEMBL2074314, “Involvement of human organic anion transporting polypeptide OATP-B (SLC21A9) in pH-dependent transport across intestinal apical membrane” (J Pharmacol Exp Ther, 2003).
# Experiments:
# [1] = target: T1, OATP-B (SLCO2B1, OATP2B1) (Homo sapiens, UniProt O94956); assay: TP_TRANSPORTER: inhibition of E1S uptake (E1S: 0.00476 uM, phthalic acid: 10000 uM) in OATP-B-expressing HEK293 cells; assay type: functional, cell-based; design: scale not given: the % may be the effect or the level left; conditions: probe E1S (0.00476 uM), read-out: Activity
# T1 sequence (O94956 whole entry): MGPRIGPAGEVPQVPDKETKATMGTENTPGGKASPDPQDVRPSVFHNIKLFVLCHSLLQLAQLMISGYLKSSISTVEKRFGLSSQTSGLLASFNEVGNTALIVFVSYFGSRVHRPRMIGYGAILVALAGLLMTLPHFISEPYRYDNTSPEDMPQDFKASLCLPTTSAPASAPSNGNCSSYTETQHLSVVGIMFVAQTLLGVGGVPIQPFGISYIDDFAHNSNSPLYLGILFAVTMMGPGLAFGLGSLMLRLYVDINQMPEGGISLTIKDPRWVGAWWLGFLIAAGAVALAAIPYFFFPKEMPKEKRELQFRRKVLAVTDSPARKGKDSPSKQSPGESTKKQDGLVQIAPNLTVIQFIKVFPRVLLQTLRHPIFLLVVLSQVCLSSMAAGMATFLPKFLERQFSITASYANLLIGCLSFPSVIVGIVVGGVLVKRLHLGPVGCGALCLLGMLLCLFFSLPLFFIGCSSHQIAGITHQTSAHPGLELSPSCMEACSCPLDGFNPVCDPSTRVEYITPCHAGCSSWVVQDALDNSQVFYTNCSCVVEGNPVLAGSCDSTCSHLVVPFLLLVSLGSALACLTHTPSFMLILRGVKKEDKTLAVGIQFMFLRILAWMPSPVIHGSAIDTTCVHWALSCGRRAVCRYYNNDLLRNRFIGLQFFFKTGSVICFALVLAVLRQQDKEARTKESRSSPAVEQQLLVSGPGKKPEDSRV
# Procedure, shortened: (§1)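 HEK293 cells transfected with pcDNA3/OATP-B or empty vector (mock) by calcium phosphate, harvested 40-48 h later and suspended. Preincubated 20 min at 37°C at pH 7.4, then [3H]estrone-3-sulfate (4.76 nM) uptake for 10 min at 37°C in MES-buffered medium, pH 5.5. Cells separated by silicone oil centrifugal filtration and counted by scintillation. Mock-corrected uptake given as % of no-inhibitor control; mean ± S.E.M., n=3 or 4.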
# [2] = target: T1, OATP-B (SLCO2B1, OATP2B1); assay: TP_TRANSPORTER: inhibition of E1S uptake (E1S: 0.00476 uM, benzoic acid: 10000 uM) in OATP-B-expressing HEK293 cells; assay type: functional, cell-based; design: scale not given: the % may be the effect or the level left; conditions: probe E1S (0.00476 uM), read-out: Activity; procedure, shortened: as §1
# [3] = target: T1, OATP-B (SLCO2B1, OATP2B1); assay: in vitro; conditions: HEK293 cells expressing OATP-B, probe E1S (0.00476 uM)
# [4] = target: T1, OATP-B (SLCO2B1, OATP2B1); assay: TP_TRANSPORTER: inhibition of E1S uptake (E1S: 0.00476 uM, oxalic acid: 10000 uM) in OATP-B-expressing HEK293 cells; assay type: functional, cell-based; design: scale not given: the % may be the effect or the level left; conditions: probe E1S (0.00476 uM), read-out: Activity; procedure, shortened: as §1
# [5] = target: T1, OATP-B (SLCO2B1, OATP2B1); assay: TP_TRANSPORTER: inhibition of E1S uptake (E1S: 0.00476 uM, citric acid: 10000 uM) in OATP-B-expressing HEK293 cells; assay type: functional, cell-based; design: scale not given: the % may be the effect or the level left; conditions: probe E1S (0.00476 uM), read-out: Activity; procedure, shortened: as §1
# [6] = target: T1, OATP-B (SLCO2B1, OATP2B1); assay: in vitro; conditions: HEK293 cells expressing OATP-B, probe E1S (0.00476 uM); remark: listed apart in the source
# [7] = target: T2, Solute carrier organic anion transporter family member 2B1 (Homo sapiens, UniProt O94956); assay: TP_TRANSPORTER: uptake (pH 7.4) in OATP-B-expressing HEK293 cells; assay type: functional, cell-based; conditions: hek293, pH 7.4
# T2 sequence (O94956 whole entry): T1 sequence (O94956 whole entry)
# [8] = target: T2, Solute carrier organic anion transporter family member 2B1; assay: TP_TRANSPORTER: uptake (pH 5.5) in OATP-B-expressing HEK293 cells; assay type: functional, cell-based; conditions: hek293, pH 5.5
# [9] = target: T1, OATP-B (SLCO2B1, OATP2B1); assay: TP_TRANSPORTER: inhibition of E1S uptake (E1S: 0.00476 uM, lactic acid: 10000 uM) in OATP-B-expressing HEK293 cells; assay type: functional, cell-based; design: scale not given: the % may be the effect or the level left; conditions: probe E1S (0.00476 uM), read-out: Activity; procedure, shortened: as §1
smiles,measurement,setting,value
O=C(O)c1ccccc1C(=O)O [PHTHALIC ACID],activity at 10000 uM,[1],42.7%
O=C(O)c1ccccc1 [BENZOIC ACID],activity at 10000 uM,[2],56.1%
O=C(O)c1cccnc1 [NIACIN],activity at 10000 uM,[3],59.7%
O=C(O)C(=O)O [OXALIC ACID],activity at 10000 uM,[4],83.9%
O=C(O)CC(O)(CC(=O)O)C(=O)O [CITRIC ACID],activity at 10000 uM,[5],97.7%
CC(=O)O [ACETIC ACID],activity at 10000 uM,[6],86.1%
C[C@]12CC[C@@H]3c4ccc(OS(=O)(=O)O)cc4CC[C@H]3[C@@H]1CCC2=O [ESTRONE SULFURIC ACID],Activity,[7],substrate [+]
CC[C@H](C)C(=O)O[C@H]1C[C@H](O)C=C2C=C[C@H](C)[C@H](CC[C@@H](O)C[C@@H](O)CC(=O)O)[C@H]21 [PRAVASTATIN],Activity,[8],substrate [+]
C[C@@H](O)C(=O)O [D-LACTIC ACID],activity at 10000 uM,[9],85.6%
